Results reported in paper PMC3088362 (Journal of the American Society for Mass Spectrometry, 2010).
Each block holds one compound with its values, some of them ahead of it.

What was measured:
Format in all cases: biochemical
human TPST-2 [1] = target: T1, human TPST-2 (Homo sapiens, UniProt O60704); assay: LC-MS initial-velocity kinetics, Reaction 1: sulfation of nonCCR8
T1 sequence (O60704 25-377 limits assumed): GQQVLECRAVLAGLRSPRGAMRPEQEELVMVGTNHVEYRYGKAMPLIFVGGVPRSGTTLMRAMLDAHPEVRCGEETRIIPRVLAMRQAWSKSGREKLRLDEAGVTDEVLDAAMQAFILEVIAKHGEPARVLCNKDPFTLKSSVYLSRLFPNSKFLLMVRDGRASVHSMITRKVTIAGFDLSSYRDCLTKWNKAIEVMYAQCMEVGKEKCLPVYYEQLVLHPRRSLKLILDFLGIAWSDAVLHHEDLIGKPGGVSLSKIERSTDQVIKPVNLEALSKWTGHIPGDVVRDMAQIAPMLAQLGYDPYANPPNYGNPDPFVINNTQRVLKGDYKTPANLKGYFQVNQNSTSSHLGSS
Summary of the method: (§1)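 Enzyme was soluble HPC4-epitope-tagged human TPST-2 (transferrin signal peptide), affinity-purified from stably transfected CHO-K1 cells. PAPS and peptide were varied as a matrix in 20 mM MOPS pH 7.5, 100 mM NaCl, 10% glycerol at 30 °C. Reactions started with 250–750 nM enzyme, ran 6–20 min, and were quenched with methanol (0.5 µM final internal standard). Product was read by RP-LC negative-ESI SIM against a calibration curve. Data were fit to the ping-pong equation; kcat/Km came from fitted constants.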

human TPST-2 [2] = target: T1, human TPST-2; assay: LC-MS initial-velocity kinetics, Reaction 2: sulfation of sY15CCR8
Summary of the method: as §1

human TPST-2 [3] = target: T1, human TPST-2; assay: Product inhibition by PAP, Reaction 1
Summary of the method: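 Initial rates of nonCCR8 sulfation by HPC4-purified soluble human TPST-2 were measured at fixed PAP levels. Buffer was 20 mM MOPS pH 7.5, 100 mM NaCl, 10% glycerol, 30 °C. Reactions were quenched with methanol containing internal standard, and product was quantified by LC-ESI-MS SIM. Data were fit by nonlinear regression to competitive or noncompetitive inhibition equations. Two or three independent experiments.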

human TPST-2 [4] = target: T1, human TPST-2; assay: Product inhibition by PAP, Reaction 2; conditions: pH 7.5, 30°C
human TPST-2 [5] = target: T1, human TPST-2; assay: 35S-sulfation of factor IX by TPST-2; conditions: with (lane 1) or without (lane 2) TPST-2; 6 h at 37°C, pH 6.9; autoradiography

Compound: Nc1ncnc2c1ncn2[C@@H]1O[C@H](COP(=O)(O)OS(=O)(=O)O)[C@@H](OP(=O)(O)O)[C@H]1O [PAPS, 3′-phosphoadenosine 5′-phosphosulfate, reference compound]
substrate preference by specificity constants, Reaction 1 (human TPST-2 [1]; PAPS compared with nonCCR8): preferred substrate over nonCCR8
specificity constant kcat/Km for PAPS (human TPST-2 [1]; Reaction 1, for PAPS, calculated from Table 1 values): 590 M⁻¹ s⁻¹
specificity constant kcat/Km of PAPS (human TPST-2 [2]; Reaction 2, for PAPS, calculated from Table 1 values): 280 M⁻¹ s⁻¹

KI', product inhibition constant for PAP versus nonCCR8 (human TPST-2 [3]; Reaction 1, pH 7.5, 30°C, mean of two or three independent experiments): 1.2 µM
PAP inhibition mode with respect to PAPS (human TPST-2 [4]; PAPS varied 5-25 µM, sY15CCR8 25 µM): competitively
PAP inhibition mode with respect to sY15CCR8 (human TPST-2 [4]; sY15CCR8 varied 5-25 µM, PAPS 25 µM): noncompetitively
Compound: Nc1ncnc2c1ncn2[C@@H]1O[C@H](COP(=O)(O)O)[C@@H](OP(=O)(O)O)[C@H]1O [PAP]
PAP inhibition patterns, Reaction 1, compared with Reaction 2 (human TPST-2 [3]; Reaction 1, with respect to PAPS and nonsulfated CCR8, data not shown): The same PAP inhibition patterns were observed with respect to PAPS and nonsulfated CCR8 substrates

specificity constant kcat/Km (human TPST-2 [1]; Reaction 1, for nonCCR8, calculated from Table 1 values): 270 M⁻¹ s⁻¹
estimated Vmax (human TPST-2 [1]; Reaction 1, calculated from intercept replots, pH 7.5, 30°C): 6.7 mU/mg protein
Km of nonsulfated CCR8 peptide relative to monosulfated peptide (human TPST-2 [1]; ratio to Km of sY15CCR8): at least five
Compound: VTDYYYPDI [nonCCR8]

35S-sulfuryl group transfer to factor IX (human TPST-2 [5]): occurred only in the presence TPST-2
Compound: factor IX: recombinant human factor IX, BeneFIX, Wyeth Pharmaceuticals Inc.

Compound: VTDsYYYPDI [sY15CCR8]
specificity constant kcat/Km of sY15CCR8 (human TPST-2 [2]; Reaction 2, for sY15CCR8, calculated from Table 1 values): 430 M⁻¹ s⁻¹
estimated Vmax (human TPST-2 [2]; Reaction 2, from intercept replots, pH 7.5, 30°C): 1.7 mU/mg protein
substrate preference by specificity constants, Reaction 2 (human TPST-2 [2]; sY15CCR8 compared with PAPS): preferred than PAPS
substrate suitability by kcat/Km (human TPST-2 [2]; sY15CCR8 compared with nonCCR8): more suitable substrate than nonCCR8
